Source: PubChem BioAssay (several laboratories)
Only some compounds are listed: those with a hit (about 2.1% of all), similar ones and a draw of the others.
SUMO1 PPI mod: modulators of human SUMO1-mediated protein-protein interactions | 0.33% of 360,000 active | SUMO1 binding to a labelled peptide, TR-FRET, 1 h | AID 602429 | P63165 | inhibition, % at 20 µM; in the data active means inhibition above about 37%
LMPTP block: LMPTP (human) inhibition | P24666 | recombinant LMPTP-A, OMFP fluorogenic substrate, fluorescence intensity | inhibition, % at 20 µM | 0.22% of 360,000 active | AID 651560;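 active means compounds that cut the enzyme signal by at least half of the control window in the single-dose screen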;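 further: plate controls were DMSO wells with enzyme plus substrate for no effect and substrate without enzyme for full effect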
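material = LMPTP-A | quantity = 0.625 nM enzyme | reagent = OMFP substrate, 400 µM final | buffer or medium = Bis-Tris pH 6.0, DTT, detergent | detection = endpoint fluorescence intensity from OMFP dephosphorylation | dosing = single 20 µM dose | read-out basis = % inhibition relative to no-enzyme and uninhibited control wells | control set = no-enzyme and uninhibited controls | timing = 50 min at room temperature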
Scp1 inh: blocks human Scp-1 phosphatase activity; Q9GZU7; Recombinant Scp1, phosphopeptide, malachite green phosphate absorbance; inhibition, % at 20 µM; 0.88% of 340,000 active; AID 493091;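 active means inhibition above about 50% at 20 µM, limit read from the data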;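 further: plate controls were DMSO wells with enzyme for no effect and wells lacking enzyme for full effect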
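Incubation: 45 min enzyme reaction at room temperature / System: truncated SCP-1 phosphatase (76-261aa) / Reagent: Phospho 17-mer peptide substrate / Buffer or medium: Acidic Tris acetate buffer with magnesium and detergent / Signal: absorbance at 630 nm / Doses: one concentration, 20 µM, with 1.0% DMSO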
DNMT1 block: inhibitors of human DNMT1; P26358; DNMT1 molecular beacon, Hinp1I cleavage, fluorescence; inhibition (reported as % activation of signal), % at 10 µM; 0.83% of 360,000 active; AID 588458; in the data active means inhibition above about 50%
GRK2 aptamer HTS: blocks RNA aptamer binding to human GRK2 | P25098 | inhibition of aptamer binding, % at 10 µM | bead flow cytometry, FAM-aptamer displacement from GRK2 | 0.59% of 330,000 active | AID 488847;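 active means inhibition of aptamer binding above 40%, roughly 3 SD of noise, on plates passing a quality check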;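 further: median bead fluorescence of bound FAM aptamer so fluorescent compounds give negative values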
STEP inh: inhibitors of human striatal-enriched phosphatase STEP | recombinant STEP, OMFP fluorogenic substrate, fluorescence | 0.25% of 360,000 active | P54829 | inhibition, % at 20 µM;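 active means inhibition at 20 µM, scaled per plate between control wells, above about 37%, limit read from the data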;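 further: 0% = DMSO with enzyme and substrate and 100% = substrate only without enzyme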
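Also added – OMFP at 25 µM · Test system – STEP tyrosine phosphatase · Technique – FITC-channel fluorescence of OMFP product · Schedule – 20 min at room temperature, dark · Evaluation – control-normalized % inhibition with plate pattern correction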
DNMT1 interf DR: shows spectral interference in the DNMT1 beacon assay; shares compounds with DNMT1 block; molecular beacon fluorescence, spectral interference counter-screen; IC50, µM; 200 tested, under 10 active; AID 602382; call rule not given here
DNMT1 confirm: confirmation of human DNMT1 inhibitors | shares compounds with DNMT1 block | DNMT1 molecular beacon HinP1I cleavage, fluorescence | inhibition, % at 10 µM | 8% of 2,300 active;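 active means average inhibition of at least 30% in the single-concentration confirmation test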
DNMT1 interf: counter-screen for DNMT1 inhibitors: spectral interference. 1% of 2,300 active. shares compounds with DNMT1 block. activation (fluorescence interference), % at 10 µM. DNMT1 molecular beacon spectral interference counterscreen, fluorescence 485/520;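 active means activation of at least 30% at 10 µM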;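 further: DNMT1 catalytic domain with a HinP1I cleavage step and a FAM/dabcyl DNA beacon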
The depositor's hits bear a star; · = no result shown.

SMILES | SUMO1 PPI mod | LMPTP block | Scp1 inh | DNMT1 block | GRK2 aptamer HTS | STEP inh | DNMT1 confirm | DNMT1 interf | others
Cc1nc(C)c(C(=O)Nc2ncc([N+](=O)[O-])s2)o1 | -7 | 3 | 12 | 69* | 1 | 0 | 8 | -2
COc1ccc(N2CCN(C(=O)NC3CC(=O)N(c4ccc(OC)cc4)C3)CC2)cc1 (stereo not drawn) | -2 | 0 | -9 | 2 | 1 | -2 | · | ·
COc1ccc(S(=O)(=O)Nc2ccc(CC#N)cc2)cc1 | 2 | 0 | -14 | 0 | 3 | -1 | · | ·
Cc1cc2cc(CNC(=O)Cc3ccc([N+](=O)[O-])cc3)ccc2n1C | -17 | 17 | -6 | 56* | 11 | 1 | 1 | 8
COc1cc(NC(=O)NCC2CCN(Cc3ccccc3C)CC2)cc(OC)c1OC | -45 | -1 | 0 | 0 | 0 | -1 | · | ·
NS(=O)(=O)c1ccc(CCNC(=O)c2ccc(Cl)s2)cc1 | -1 | 0 | -5 | 1 | 1 | -1 | · | ·
CCN1CCc2[nH]c3ccccc3c2C1 | -2 | 0 | -4 | -1 | 0 | 1 | · | ·
c1coc(-c2ccc3nncn3c2)c1 | 87* | 5 | · | 102* | · | 28 | 76* | 1 | DNMT1 interf DR=>99
Cc1cccc(C)c1NC(=O)COc1ccc2c(C)c(Cc3ccccc3)c(=O)oc2c1C | 1 | 0 | -2 | 57* | 0 | 1 | 0 | -5
CCOc1cc(/C=C2\CCCc3c2nc2ccccc2c3C(=O)O)ccc1OC | 8 | -6 | -7 | 61* | 0 | -50 | 2 | 1
COc1ccc(Cn2c(-c3ccc(C)cc3)nc3c(c(=O)c4ccccc4n3C)c2=O)cc1 | 5 | 11 | 2 | 83* | 0 | 2 | 2 | 4
N#CC1C(=O)NC(=O)C(C#N)C12CCCc1sccc12 (stereo not drawn) | 3 | -1 | · | 2 | · | -3 | · | ·
Cn1c2ccccc2c(=O)c2c(=O)n(Cc3ccccc3)c(-c3ccc(F)cc3)nc21 | -8 | 1 | 0 | 63* | 0 | 1 | 0 | 0
CC(C)C[C@H]1CNC(=S)N1CC1CCN(CCCCc2ccccc2)CC1 | 3 | -2 | 4 | 2 | · | 5 | · | ·
O=C(COC(=O)/C=C/c1ccccc1[N+](=O)[O-])NC1CC1 | -23 | -3 | -5 | 50* | 2 | -4 | 7 | 11
COc1ccc2c(c1)N(C)/C(=C1/SC(=NCc3ccccc3)N(c3ccccc3)C1=O)S2 | -17 | -2 | 9 | 53* | 0 | -1 | 3 | 0
COc1cc(C)cc(C(=O)O)c1C1=C(O)c2cccc(O)c2C(=O)C1=O | 7 | 4 | 47 | 66* | 5 | 6 | 17 | -2
CCc1nn(CC(=O)NC(C)CCc2ccccc2)c(=O)c2cc3cc(F)ccc3n12 (stereo not drawn) | 4 | 1 | -2 | 53* | 0 | 3 | 2 | 1
Nc1ccc2nc(CCCCc3nc4ccccc4[nH]3)[nH]c2c1 | 3 | 10 | -4 | -7 | 0 | 0 | · | ·
Cc1ccc(-c2cc(C(F)F)nc3sc4c(=O)[nH]cnc4c23)cc1 | -39 | -1 | -6 | 61* | 2 | -2 | 3 | 4
CCOC(=O)C1CCCN(C(=O)c2cc(-c3ccco3)nc3ccccc23)C1 (stereo not drawn) | 24 | 51* | 85* | 100* | 25 | 20 | 65* | -1 | DNMT1 interf DR=>99
COC(=O)Cn1c2[n+](c3ccccc31)CC(O)CS2 (stereo not drawn) | 1 | -3 | -8 | 1 | 0 | 0 | · | ·
COc1ccc(C2CC(c3cccc([N+](=O)[O-])c3)=NN2/C(C)=C/C(C)=O)cc1 (stereo not drawn) | -16 | 2 | · | 57* | · | -1 | 1 | 0
